Drawing on ChEMBL document CHEMBL1127042, “Molecular size and flexibility as determinants of selectivity in the oxidation of N-methyl-4-phenyl-1,2,3,6-tetrahydropyridine analogs by monoamine oxidase A and B” (J Med Chem, 1993), this text covers TN, Ratio and Km for 17 compounds.

The target in data set [1] is T1, Amine oxidase [flavin-containing] A (Homo sapiens, UniProt P21397).
T1 sequence (P21397 whole entry): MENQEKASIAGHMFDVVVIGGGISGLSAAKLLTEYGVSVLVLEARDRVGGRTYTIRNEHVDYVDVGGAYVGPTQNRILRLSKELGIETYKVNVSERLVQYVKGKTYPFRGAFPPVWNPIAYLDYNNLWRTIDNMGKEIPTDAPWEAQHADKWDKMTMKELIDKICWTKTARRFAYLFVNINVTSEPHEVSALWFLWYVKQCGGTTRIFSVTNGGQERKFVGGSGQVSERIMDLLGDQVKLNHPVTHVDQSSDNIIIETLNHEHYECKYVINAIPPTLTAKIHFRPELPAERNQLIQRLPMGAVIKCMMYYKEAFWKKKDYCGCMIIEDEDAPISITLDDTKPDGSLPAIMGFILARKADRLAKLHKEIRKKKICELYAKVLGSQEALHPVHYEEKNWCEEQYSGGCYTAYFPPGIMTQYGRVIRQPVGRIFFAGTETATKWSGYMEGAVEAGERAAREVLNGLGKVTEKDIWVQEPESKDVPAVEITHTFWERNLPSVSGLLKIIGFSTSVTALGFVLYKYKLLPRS
The data set is described as follows: Turnover number against MAO A (umol of substrate/min per umol of enzyme). Summed up:
(§1)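 Human liver MAO A expressed in yeast, purified. Initial oxidation rates measured polarographically (O2 uptake) at 30 °C in sodium phosphate buffer, pH 7.2, with 0.2% (w/v) Brij-35. Enzyme was added last to start the reaction, and its amount was set so rates were read within 60-120 s. Vmax came from double-reciprocal plots. TN was Vmax divided by flavin content. Flavin content was found from the optical density change on anaerobic reduction by kynuramine.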

Data set [2] addresses T2, Amine oxidase [flavin-containing] B (Bos taurus, UniProt P56560).
T2 sequence (P56560 whole entry): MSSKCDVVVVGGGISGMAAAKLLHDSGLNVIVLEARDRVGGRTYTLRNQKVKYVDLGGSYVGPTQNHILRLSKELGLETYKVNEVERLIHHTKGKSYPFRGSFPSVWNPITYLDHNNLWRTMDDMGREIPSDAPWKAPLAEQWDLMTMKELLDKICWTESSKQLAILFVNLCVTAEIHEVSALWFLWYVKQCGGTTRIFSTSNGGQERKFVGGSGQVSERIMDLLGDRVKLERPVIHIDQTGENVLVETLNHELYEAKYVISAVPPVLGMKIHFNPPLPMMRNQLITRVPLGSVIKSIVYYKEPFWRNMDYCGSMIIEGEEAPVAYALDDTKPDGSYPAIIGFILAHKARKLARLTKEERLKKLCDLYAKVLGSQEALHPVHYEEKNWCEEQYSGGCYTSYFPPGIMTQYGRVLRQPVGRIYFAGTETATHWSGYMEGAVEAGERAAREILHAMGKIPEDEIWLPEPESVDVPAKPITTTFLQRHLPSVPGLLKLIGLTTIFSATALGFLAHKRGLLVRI
The data set is described as follows: Turnover number against MAO B (umol of substrate/min per umol of enzyme). Particulars: cattle. Summed up:
(§2)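 Beef liver MAO B, purified. Initial oxidation rates measured polarographically at 30 °C in sodium phosphate buffer, pH 7.2, with 0.2% (w/v) Brij-35. The reaction was started by adding enzyme, dosed so rates were measurable within 60-120 s. Vmax came from double-reciprocal plots. Turnover number was Vmax per flavin content. Flavin content came from the optical density change on anaerobic reduction by benzylamine.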

Data set [3] concerns the target T2, Amine oxidase [flavin-containing] B. In words: Ratio of turnover number(TN)and Km for MAO B. Particulars: cattle. Summed up: as §2
Data set [4] deals with Amine oxidase [flavin-containing] A (Homo sapiens) (UniProt P21397). In words: Ratio between TN and Km against MAO A.
The target of data set [5] is T3, MAO A (amine oxidase [flavin-containing] A) (Homo sapiens, UniProt P21397).
T3 sequence (P21397 whole entry): T1 sequence (P21397 whole entry)
The data set is described as follows: Michaelis-Menten constant against MAO A. Summed up: as §1

Data set [6] addresses T2, Amine oxidase [flavin-containing] B. The data set is described as follows: Ratio between TN and Km against MAO B. The note with it: cattle. A digest of the protocol: as §2

Values joined by “and” are separate entries in the source; they are usually repeats but may differ in a detail not shown here. Equal entries are not always repeated.

For the compound `CN1CC=C(CCc2ccccc2)CC1`, the figures for the TN in data set [1] and in data set [2] were 137 min⁻¹ and 61 min⁻¹, respectively. Further, the figures for the Ratio in data set [3] and in data set [4] were 1130 and 1120, respectively.

For `CN1CC=C(CCc2ccc3ccccc3c2)CC1`, the TN in data set [1] amounted to 95.9 min⁻¹; in data set [2], 79 min⁻¹. Besides, the Ratio in data set [3] is 76; in data set [4], 2225.

For the compound `CN1CC=C(c2ccc3ccccc3c2)CC1`, the TN was 10.2 min⁻¹ in data set [1] and 73.5 min⁻¹ in data set [2]. The Ratio in data set [3] is 101; in data set [4], 2216.

Turning to `CN1CC=C(Cc2cccs2)CC1`, the values for the TN in data set [1] and in data set [2] were 8.4 min⁻¹ and 337 min⁻¹, respectively. For the same compound, the results for the Ratio in data set [3] and in data set [4] were 3270 and 175, respectively.

For the compound `CN1CC=C(c2cccs2)CC1`, the TN in data set [1] stood at 5.21 min⁻¹; in data set [2], 12 min⁻¹. Moreover, the Ratio in data set [3] came to 71; in data set [4], 28.

In the case of `CN1CC=C(CCc2ccsc2)CC1`, the TN in data set [1] was 29.7 min⁻¹; in data set [2], 50.7 min⁻¹. Further, the Ratio in data set [3] came to 890; in data set [4], 228.

Consider `CN1CC=C(CCc2cccs2)CC1`, for which the TN in data set [1] is 42 min⁻¹; in data set [2] it was 51.9 min⁻¹. Also, the figures for the Ratio in data set [3] and in data set [4] were 1059 and 389, respectively.

Regarding `CN1CC=C(c2ccsc2)CC1`, the TN in data set [1] was 8.14 min⁻¹; in data set [2] it was 4.17 min⁻¹. For the same compound, in data set [4], the Ratio is 80 and 160.

Regarding `NCc1ccccc1` [BENZYLAMINE], the TN in data set [1] turned out to be 10 min⁻¹; in data set [2], 283 min⁻¹. For the same compound, the Ratio stood at 963 in data set [3] and 13 in data set [4].

Consider `CN1CC=C(Cc2ccccc2)CC1`, for which the TN in data set [1] turned out to be 9.2 min⁻¹; in data set [2], 193 min⁻¹. Also, the results for the Ratio in data set [3] and in data set [4] were 1250 and 139, respectively.

Broadly, the Km is the concentration of substrate that gives half-maximal velocity. In the case of `CN1CC=C(c2ccccc2)CC1`, the TN in data set [1] was 20 min⁻¹; in data set [2], 204 min⁻¹. Moreover, the Ratio amounted to 523 in data set [3] and 143 in data set [4]. Further, in data set [5], the Km worked out at 140 µM.

For `CN1CC=C(Cc2ccc3ccccc3c2)CC1`, the figures for the TN in data set [1] and in data set [2] were 121 min⁻¹ and 274 min⁻¹, respectively. Moreover, the values for the Ratio in data set [3] and in data set [4] were 326 and 3344, respectively.

Turning to `NCCC(=O)c1ccccc1N` [KYNURAMINE], the Ratio in data set [6] came to 1964; in data set [4], 860. In addition, the TN in data set [1] is 146 min⁻¹; in data set [2], 165 min⁻¹.

Turning to `CN1CC=C(Cc2ccsc2)CC1`, the figures for the TN in data set [1] and in data set [2] were 13.3 min⁻¹ and 153 min⁻¹, respectively. Also, the Ratio in data set [3] was determined as 785; in data set [4] it was 98.

`CN1CC=C(Cc2cccc3ccccc23)CC1`: the TN in data set [1] stood at 443 min⁻¹; in data set [2] it was 89 min⁻¹. The Ratio is listed as 105 in data set [3] and 2592 in data set [4].

In the case of `CN1CC=C(c2cccc3ccccc23)CC1`, the TN was found to be 140 min⁻¹ in data set [1] and 55 min⁻¹ in data set [2]. The Ratio in data set [3] is given as 500; in data set [4], 1893.

Turning to `CN1CC=C(CCc2cccc3ccccc23)CC1`, the figures for the TN in data set [1] and in data set [2] were 244 min⁻¹ and 80 min⁻¹, respectively. Moreover, the Ratio was 62 in data set [3] and 3187 in data set [4].
